An excerpt weighted towards active compounds, which were near 2.6% of everything screened.
MEKK2wt PB1 HTS: raises or lowers MEK5 binding to wildtype human MEKK2 PB1 domain. AID 1531. bead flow cytometry, Alexa488-MEK5 binding to MEKK2 WT; actives lie on both sides. hit rate 1.1% among 290,000. binding response (% of control), % at 10 µM. Q9Y2U5; in the data active = binding response below about 67% or above about 130%
MEKK2mut PB1 HTS: signal of MEK5 binding to mutant human MEKK2 PB1 domain | hit rate 0.35% among 290,000 | percent response, % at 10 µM | bead flow cytometry, Alexa488-MEK5 binding to MEKK2 mutant; in the data active = percent response above about 24%, passing the limit was not always enough
MEKK3 PB1 HTS: modulators (inhibitors or enhancers) of MEK5 binding to human MEKK3 PB1 domain; binding response (% of control), % at 10 µM; bead-based flow cytometry, Alexa488-MEK5 binding to MEKK3; actives lie on both sides; 0 = blocked by unlabeled MEK5, 100 = vehicle; Q99759; hit rate 1.4% among 290,000;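 active = binding response more than 3 SD above or below the average of its plate-row segment, actives on both sides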;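 also: Alexa488 bead fluorescence after subtracting the streptavidin-only scavenger bead signal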
Target sequence (Q99759 whole entry, looked up, the tested form may be a part): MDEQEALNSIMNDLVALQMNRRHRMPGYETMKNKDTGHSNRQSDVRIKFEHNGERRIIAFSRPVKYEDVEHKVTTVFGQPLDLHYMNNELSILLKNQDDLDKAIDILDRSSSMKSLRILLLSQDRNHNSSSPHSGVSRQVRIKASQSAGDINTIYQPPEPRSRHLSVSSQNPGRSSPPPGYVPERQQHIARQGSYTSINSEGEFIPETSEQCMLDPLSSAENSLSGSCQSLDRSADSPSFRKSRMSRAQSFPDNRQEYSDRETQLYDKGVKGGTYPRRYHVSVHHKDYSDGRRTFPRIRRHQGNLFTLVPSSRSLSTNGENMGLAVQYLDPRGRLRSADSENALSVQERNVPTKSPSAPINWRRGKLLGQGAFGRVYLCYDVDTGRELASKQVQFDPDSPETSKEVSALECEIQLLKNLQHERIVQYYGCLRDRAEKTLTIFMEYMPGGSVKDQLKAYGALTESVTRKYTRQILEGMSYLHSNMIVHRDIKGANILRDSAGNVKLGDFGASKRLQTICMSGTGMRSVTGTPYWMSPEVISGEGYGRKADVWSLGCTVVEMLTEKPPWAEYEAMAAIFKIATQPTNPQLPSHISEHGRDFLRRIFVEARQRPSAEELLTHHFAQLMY
Lipid droplet: hepatic lipid droplet formation modulation. AML12 mouse hepatocytes, oleate lipid droplets, BODIPY imaging. inhibition, % at 6.5 µM. hit rate 0.4% among 240,000. AID 1656;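 active = lipid droplet intensity inhibited by at least 50%, with more than 500 cells counted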
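Assay system: AML12 hepatocytes (mouse); Probe or stimulus: oleic acid at 100 µM to induce lipid droplet formation; Dosing: compound at 6.5 µM only; Schedule: compound with oleate, overnight; Detection: fluorescence imaging, 20x objective, two fields per well; Measure: % inhibition of lipid droplet signal.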
MEKK2wt confirm: raises or lowers MEK5 binding to wildtype human MEKK2, retest | shares compounds with MEKK3 PB1 HTS | bead flow cytometry, Alexa488-MEK5 binding to MEKK2 WT; actives lie on both sides | binding response (% of control), % at 10 µM | hit rate 2.4% among 5,900; in the data active = binding response below about 16% or above about 210%; inactive = in between
MEKK2mut confirm: signal of MEK5 binding to mutant human MEKK2, retest; shares compounds with MEKK3 PB1 HTS; bead flow cytometry, Alexa488-MEK5 binding to MEKK2 mutant; percent response, % at 10 µM; hit rate 2% among 5,900; AID 1893; in the data active = percent response mostly above about 71%, no sharp cut-off; inactive = mostly below about 38%;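 also: higher means compound restores mutant binding toward wildtype level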
MEKK3 confirm: confirmation of inhibitors of MEK5 binding to human MEKK3; shares compounds with MEKK3 PB1 HTS; bead flow cytometry, Alexa488-MEK5 binding to MEKK3; hits give low values; binding response (% of control), % at 10 µM; hit rate 1.8% among 5,900;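 active = binding response below 72% of control, or above a set upper limit, though filed actives all read lower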;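 also: 100% = DMSO only wells and 0% = binding blocked by excess unlabeled MEK5; lower values mean stronger disruption of MEK5 binding to MEKK3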
The depositor's hits bear a star; x = no result given; [ ] = remark or other dose.

SMILES	MEKK2wt PB1 HTS	MEKK2mut PB1 HTS	MEKK3 PB1 HTS	Lipid droplet	MEKK2wt confirm	MEKK2mut confirm	MEKK3 confirm
CN(Cc1ccc(F)cc1)C(=O)CNC(=O)C1CCCCC1	107	8	101	-8	x	x	x
COCCNC(=O)Nc1ccc2nc(-c3cccs3)c(-c3cccs3)nc2c1	67*[inhibitor]	-3	92	14	67	-18	90
O=C(NCC1CCN(C(=O)c2c(F)c(F)c(F)c(F)c2F)CC1)c1c(F)c(F)c(F)c(F)c1F	107	2	104	-6	x	x	x
O=C(c1ccc2[nH]c(=O)c(=O)[nH]c2c1)N1CCc2ccccc21	106	3	104	-8	x	x	x
Cc1cccc(NCC(=O)N/N=C/c2ccc(Br)cc2)c1	48	-16	47*[inhibitor]	-3	98	2	103
NNC(=O)Cn1nc(-c2ccccc2)c2ccccc2c1=O	3.0*[inhibitor]	-51	2.0*[inhibitor]	-8	105	4	105
CC1CCC(NC(=O)C(NC(=O)c2ccccc2)C(C)C)CC1 (stereo not drawn)	103	5	103	-2	x	x	x
CCOC(=O)CSc1c(-c2ccc(Cl)cc2)[nH]c2ccccc12	109	8	155*	-5	103	-4	97
C#CCOCCOCCOCCNc1nc(N2CCOCC2)nc(N2CCN(C(=O)[C@H](CCCCN)n3cc([C@@H](N)CC(C)C)nn3)CC2)n1	118	12	107	-9	x	x	x
C#CCOCCOCCOCCNc1nc(N2CCN(C(=O)[C@H](Cc3cc4ccccc4[nH]3)n3cc([C@@H](N)C(C)CC)nn3)CC2)nc(N2CCN(C(=O)[C@H](CCCCN)n3cc([C@@H](N)CO)nn3)CC2)n1 (stereo partly drawn)	202*	57*	107	-3	204	52	108
COc1cc(CCCN2C(=S)NC[C@@H]2Cc2ccccc2)cc(OC)c1OC	0.0*[inhibitor]	2	1.0*[inhibitor]	2	102	0	104
CCN1CCN(CCCNC(=O)c2cc3c(=O)oc4ccc(C)cc4c3s2)CC1	116	5	103	-24	x	x	x
C[C@@H]1C[C@H]2[C@@H]3CCC4=CC(=O)C=C[C@]4(C)[C@@]3(F)[C@@H](O)C[C@]2(C)[C@@]1(O)C(=O)COP(=O)(O)O	95	-4	95	1	x	x	x
OCC[C@@H]1C[C@@H](O)[C@H](O)[C@]2(CCc3ccccc3CO2)O1	104	-5	99	14	x	x	x
CCCn1ncc(CN2CCC(N3CCC(C(=O)N4CCOCC4)CC3)CC2)c1C	x	x	x	14	x	x	x
Oc1c(Br)cc(C=Nc2ccc3nc(-c4ccccc4)[nH]c3c2)c(O)c1Br	56*[inhibitor]	-26	88	-50	78	-10	95
COc1cc(OC)c2c(-c3ccccc3)cc(=O)oc2c1C(CC(=O)N1CCOCC1)c1ccc(N(C)C)cc1 (stereo not drawn)	99	1	102	18	x	x	x
CC(/C=C/c1ccco1)=N\NC(=O)CNc1cccc(C)c1	100	4	99	2	x	x	x
CCC(O)(CC)C(=O)N/N=C/c1cc(Br)cc(Br)c1O	127	23	134*	-4	104	3	103
Oc1cccc(NC(=S)Nc2ccc(SC(F)F)cc2)c1	110	1	106	-26	x	x	x
Cc1ccc(NC(=O)CN2C(=O)N/C(=C/c3ccc(C)s3)C2=O)cc1	104	1	129*	12	98	0	103
COc1ccc(CNCCCSc2ncccn2)cc1OC	132	30*	111	5	123	14	102
S=c1sc(SCCOc2ccccc2)nn1-c1ccccc1	104	1	132*	-16	96	-3	101
CC1(C)Cc2c(C#N)c(N)sc(=S)c2CO1	75	-8	94	x	x	x	x
Cc1ccc(-c2nn(-c3ccccc3)cc2CNCc2ccccc2)cc1	193*	36	111	-4	173	34	104
SMILES	MEKK2wt PB1 HTS	MEKK2mut PB1 HTS	MEKK3 PB1 HTS	Lipid droplet	MEKK2wt confirm	MEKK2mut confirm	MEKK3 confirm
COC(=O)C(NC(=O)c1ccccc1)(Nc1cc(C)cc(C)n1)C(F)(F)F (stereo not drawn)	92	6	126*	-18	104	1	101
CCOC(=O)N/N=C/c1c(C)c(C(=O)c2ccc(F)cc2)n2ccccc12	67	-12	74*[inhibitor]	-3	105	-6	100
CN(C)CCCN1c2ccc([N+](=O)[O-])cc2CCc2cc([N+](=O)[O-])ccc21	150*	14	111	x	113	6	104
Cc1cc(N/N=C/c2ccc(Cl)cc2Cl)nc(NCc2ccccc2)n1	161*	38	102	-6	164	38	105
CC(C)(CS(=O)(=O)[O-])NC(=O)CC[N+](C)(C)CCO	95	-35	65*[inhibitor]	x	103	-31	86
O=C1NC(=O)C2C3c4ccccc4C(c4ccccc43)C12 (stereo not drawn)	77	-38	70*[inhibitor]	x	99	-3	103
Cc1ccc(CN2CCNC(=O)C2CC(=O)NCc2cc(C)n(C)n2)cc1 (stereo not drawn)	103	5	101	39	x	x	x
CC(=O)N1CCCc2cc(S(=O)(=O)NCCC3=CCCCC3)ccc21	104	3	102	-21	x	x	x
COc1cc2c(cc1NC(=O)Nc1ccccc1)oc1ccccc12	140*	18	105	x	157	16	96
CC1(C)NC(=O)N(CC(O)Cn2nnc3ccccc32)C1=O (stereo not drawn)	88	-12	80*[inhibitor]	2	115	11	105
Cn1cccc1CC(=O)NNC(=O)Nc1ccc(F)cc1	109	-1	147*	13	106	10	105
